RORA act: activators of human nuclear receptor RORA; AID 560; activation, % at 10 µM; CHO-K1 Gal4-RORA LBD luciferase reporter, luminescence; percent increase over mock-subtracted basal signal; P35398; actives 1.5% (n = 65,000);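 active means activation above the mean of all tested compounds plus 3 SD, cut at about 49% in these data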
ERa coact pot: enhances coactivator binding to human estrogen receptor alpha; P03372; TR-FRET ERalpha-LBD/SRC-Cy5 coactivator binding, 2 h; 100 = basal binding, no effect; coactivator binding (% of control), % at 25.6 µM; actives 1.3% (n = 86,000); AID 639; in the data active means activity above about 200%;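 further: binding measured in presence of low estradiol as agonist stimulus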
ERb coact inh: ER-beta (human) coactivator binding inhibition; Q92731; TR-FRET ER-beta LBD / SRC1-Cy5 peptide binding; receptor agonist-loaded with 1 µM estradiol; inhibition, % at 25.6 µM; actives 1.3% (n = 86,000);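 active means compounds whose percent inhibition of the receptor-coactivator binding signal exceeds about 50% in the single-dose screen, limit read from the data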
ERa SRC1 inh: ER-alpha (human) coactivator binding inhibition | actives 1.7% (n = 86,000) | inhibition, % at 25.6 µM | TR-FRET ER-alpha LBD / SRC-1 peptide, estradiol-bound | P03372; in the data active means inhibition above about 50%
Pyk2 oligo antag: blocks oligomerization of human Pyk2 in cells. Q14289. actives 0.83% (n = 99,000). Q293 cells, Pyk2 FERM NanoBiT luminescence; active compounds read low. AID 1347419. z-score (the deposit names both 25 µM and 10 µM);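 active means Z-score of -3 or lower, scaled per plate to the spread of control and sample wells; inactive means z-score above -3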;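 further: negative z-score means lost luminescence so less FERM oligomerization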
Target sequence (Q14289 whole entry, looked up): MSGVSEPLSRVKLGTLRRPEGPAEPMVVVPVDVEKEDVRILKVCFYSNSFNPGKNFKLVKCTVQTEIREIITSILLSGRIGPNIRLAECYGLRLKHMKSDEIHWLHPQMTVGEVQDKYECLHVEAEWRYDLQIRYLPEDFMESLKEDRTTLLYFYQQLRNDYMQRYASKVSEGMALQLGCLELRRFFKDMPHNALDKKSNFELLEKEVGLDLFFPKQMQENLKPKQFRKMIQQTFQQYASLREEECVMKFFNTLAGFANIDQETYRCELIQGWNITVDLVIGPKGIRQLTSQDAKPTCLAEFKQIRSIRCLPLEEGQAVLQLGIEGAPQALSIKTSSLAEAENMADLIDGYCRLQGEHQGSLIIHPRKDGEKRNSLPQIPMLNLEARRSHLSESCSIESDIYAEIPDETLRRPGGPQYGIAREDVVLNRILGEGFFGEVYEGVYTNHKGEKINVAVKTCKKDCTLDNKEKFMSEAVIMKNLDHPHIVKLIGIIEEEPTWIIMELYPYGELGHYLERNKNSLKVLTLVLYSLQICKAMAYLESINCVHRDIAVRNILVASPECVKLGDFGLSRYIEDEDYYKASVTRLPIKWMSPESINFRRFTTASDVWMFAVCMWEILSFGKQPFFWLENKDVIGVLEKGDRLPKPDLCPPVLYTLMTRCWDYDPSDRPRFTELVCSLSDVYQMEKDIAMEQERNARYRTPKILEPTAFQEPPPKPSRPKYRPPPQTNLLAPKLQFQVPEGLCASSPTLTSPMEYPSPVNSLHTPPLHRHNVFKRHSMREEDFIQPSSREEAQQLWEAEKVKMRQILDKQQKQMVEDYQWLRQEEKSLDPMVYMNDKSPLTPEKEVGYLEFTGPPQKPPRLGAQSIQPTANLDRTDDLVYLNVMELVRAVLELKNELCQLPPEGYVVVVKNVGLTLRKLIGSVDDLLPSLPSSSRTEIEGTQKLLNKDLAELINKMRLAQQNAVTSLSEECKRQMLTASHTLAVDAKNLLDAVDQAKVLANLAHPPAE
SF-1 act: activators of human nuclear receptor SF-1. Q13285. CHO-K1 Gal4-SF-1 LBD luciferase reporter; % increase over DMSO SF-1-specific signal. activation, % at 10 µM. actives 1.9% (n = 65,000). AID 522;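 active means activation above the mean activation of all tested compounds plus 3 SD, cut at about 50% in these data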
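Compound – one dose, 10 µM compound, 1% DMSO · Test system – transient Gal4-SF-1 LBD reporter, CHO-K1 · Input – 4,000 cells in each well · Read-out basis – percent activation relative to DMSO median and mock-transfected background · Replicates – single measurement per compound · Technique – steady-glow luciferase luminescence, read after 15 min reagent incubation · Timing – 20 h compound treatment, 37 °C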
Numbers stand for hits; n = inactive; x = no result given; [ ] = remark or other dose. Rows were chosen to be rich in hits. Some 4.8% of all compounds tested hit in one or more screens of this group.

SMILES	RORA act	ERa coact pot	ERb coact inh	ERa SRC1 inh	Pyk2 oligo antag	SF-1 act
c1ccc2oc(SCc3cn4ccccc4n3)nc2c1	58	n	n	n	n	n
c1ccc(-c2n[nH]c(-c3ccccn3)n2)nc1	n	n	n	n	n	78
CCOC(=O)C1=C(c2ccccc2)NC(=S)NC1c1cc([N+](=O)[O-])ccc1OC (configuration not stated)	x	x	x	x	-4	x
N#Cc1sc2nc(-c3ccccc3)cc(-c3ccco3)c2c1N	n	n	76[fluorescence artefact?]	89[fluorescence artefact?]	n	n
CCSc1nnc(-c2ccc(Cl)cc2Cl)o1	n	n	n	n	n	54
COc1ccc(S(=O)(=O)N2CCCN(S(=O)(=O)c3ccc(OC)c(C)c3)CC2)cc1C	x	n	n	n	n	x
Cc1cc(N2CCCCC2)n2ncc(-c3ccc(Cl)cc3)c2n1	87	n	n	n	n	62
COc1ccc2nc3oc(C(=O)N4CCC(C(N)=O)CC4)cc3cc2c1	n	n	n	n	n	n
CN(C)CCNC(=O)COc1cccc(Cl)c1	n	n	n	n	n	n
COc1ccc(NC(=O)CN(C)S(=O)(=O)c2cccs2)cc1	51	n	n	n	n	n
O=C(COc1ccc2c(c1)OCO2)Nc1ccc2c(c1)oc1ccccc12	n	n	n	51[fluorescence artefact?]	n	n
COc1ccc(-c2ccc(-c3noc(-c4ccc(OC)c(OC)c4)n3)c(OC)n2)cc1	n	n	n	80	x	n
C=CCNC(=O)c1ccccc1NC(=O)c1ccc(Cl)c(S(=O)(=O)Nc2ccccc2)c1	x	x	x	x	-3.8	x
O=C(CSc1nnc2scc(-c3ccc(Cl)cc3)n12)NCc1ccc2c(c1)OCO2	n	213	n	n	n	n
Cc1cc(OCc2nc(-c3ccc(NC(=O)c4cccnc4)cc3)no2)ccc1Cl	x	x	x	x	n	x
COc1cc(-c2nnc(-c3ccc(N4CCOCC4)cc3)o2)cc(OC)c1OC	n	n	n	n	n	n
COc1ccc(C(=O)n2c(-c3ccco3)nc3ccccc32)cc1	65	n	n	n	n	n
O=C(CCC(=O)c1ccc(F)cc1)OC1CCOC1=O (configuration not stated)	n	n	n	n	n	n
CC(NC(=O)CSc1nnc(CC(=O)Nc2ccc(Cl)c(Cl)c2)n1C)c1ccccc1 (configuration not stated)	x	n	n	n	n	x
COc1ccc(C2c3c(-c4cc(Cl)c(C)cc4O)n[nH]c3C(=O)N2Cc2cccnc2)cc1OC (configuration not stated)	n	n	n	n	-3.9	n
Cc1nn(-c2ccccc2)c(Cl)c1/C=C1\N=C(c2ccccc2)OC1=O	x	n	n	n	x	x
O=C(Nc1cc(C(F)(F)F)ccc1N1CCOCC1)C1Cc2ccccc2CN1C(=O)c1ccco1 (configuration not stated)	n	n	55	91[fluorescence artefact?]	n	n
CC(=O)NC(=O)COC(=O)/C=C/c1c(C)nn(Cc2c(Cl)cccc2Cl)c1Cl	x	n	n	n	n	x
COc1ccccc1C(=O)Nc1nc(-c2cccs2)c(NC(C)=O)s1	x	n	n	66	n	x
O=C(Nc1ccc(Cc2ccncc2)cc1)C1CC1	n	n	n	n	n	n
SMILES	RORA act	ERa coact pot	ERb coact inh	ERa SRC1 inh	Pyk2 oligo antag	SF-1 act
Cc1nc2sc(C(c3cccc(F)c3)N3CCOCC3)c(O)n2n1 (configuration not stated)	n	n	n	n	n	n
CCc1ccccc1N1CCN(S(=O)(=O)c2ccc(F)c(C)c2)CC1	n	n	n	n	-3.3	n
COc1cc(C(=O)Nc2cccc(-c3nc4ccccc4o3)c2C)cc(OC)c1OC	n	n	n	n	n	n
COc1ccc2cc(C#N)c(SCC(=O)N3CCCC3)nc2c1	n	n	n	n	n	n
Cn1c(CC(=O)Nc2ccc(Cl)c(Cl)c2)nnc1SCC(=O)N1CCN(c2ccccc2)CC1	x	n	n	72[fluorescence artefact?]	n	x
CN(C)c1ccc(NC(=O)CN2CCN(CC(=O)Nc3ccc(F)cc3)CC2)cc1	n	n	54[fluorescence artefact?]	n	n	n
O=c1[nH]c(=O)n(CCc2ccc(F)cc2)c(O)c1C=NCc1ccc2c(c1)OCO2	x	x	x	x	n	x
Cc1ccc(SCCC(=O)Nc2cccc(N(C)S(C)(=O)=O)c2)cc1	x	n	n	n	n	x
CNc1nnc(-c2cc3cc(Cl)ccc3oc2=O)s1	x	n	n	66	n	x
COc1ccc(CNC(=O)c2cc(-c3cccs3)on2)cc1	n	n	51[fluorescence artefact?]	76	n	n

Screens: PubChem BioAssay, several laboratories
